Data from paper PMC3665005 (Gene therapy, 2012).

Tested on: luciferase expression in liver
Assay: HD-stimulated expression after tail vein dosing, luciferase in liver by BLI
Format: in vivo, mice
Conditions: HD-stimulation, 5 min delay, 1 μg pGL3, 0.8 nmol peptide
In short: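 Albino ICR mice (three per group) received polyplex (1 μg pGL3, 0.8 nmol PEGylated peptide) in 50 μl HBM (5 mM Hepes, 0.27 M mannitol, pH 7.4) by tail vein. Saline at 9 wt/vol% body weight (1.8-2.25 ml) was given by tail vein over 5 sec. At 24 hrs, liver BLI under 3% isofluorane, 5 min after i.p. D-luciferin (2.4 mg). Mean and standard deviation reported.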

## (Acr-DLys4)3-Acr-DLys-Cys-PEG [4D]
  fold lower gene transfer relative to peptide 4 polyplexes: 5 fold

## (Acr-DLys)3-Acr-DLys-Cys-PEG [1D]
  gene transfer compared with peptide 1 polyplexes (in words): equivalent
